Compound activity deposited in PubChem by several laboratories.
A selection: hits, their analogues and other compounds. The true share with any hit is near 5%.
Mdm2 MdmX PPI: disrupts the human Mdm2-MdmX interaction. SaOS-2 split-luciferase Mdm2/MdmX complementation, luminescence. O15151+Q00987. inhibition, % at 8 µM. hit rate 3% among 330,000;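 active = inhibition of at least 50% at 8 µM in the primary screen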
Target sequence (O15151 whole entry, looked up): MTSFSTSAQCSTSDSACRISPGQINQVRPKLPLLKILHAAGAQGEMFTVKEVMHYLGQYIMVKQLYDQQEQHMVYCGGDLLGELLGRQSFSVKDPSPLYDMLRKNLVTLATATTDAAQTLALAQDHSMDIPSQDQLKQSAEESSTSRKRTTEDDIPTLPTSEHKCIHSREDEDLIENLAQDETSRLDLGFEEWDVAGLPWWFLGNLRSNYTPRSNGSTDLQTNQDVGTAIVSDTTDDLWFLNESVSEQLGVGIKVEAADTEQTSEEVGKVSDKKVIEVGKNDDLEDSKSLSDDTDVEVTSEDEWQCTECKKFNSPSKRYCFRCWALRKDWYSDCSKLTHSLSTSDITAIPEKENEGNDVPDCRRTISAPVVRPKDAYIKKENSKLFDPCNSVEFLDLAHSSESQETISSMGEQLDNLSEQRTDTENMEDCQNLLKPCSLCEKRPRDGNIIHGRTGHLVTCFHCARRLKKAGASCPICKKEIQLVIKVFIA
Target sequence (Q00987 whole entry, looked up): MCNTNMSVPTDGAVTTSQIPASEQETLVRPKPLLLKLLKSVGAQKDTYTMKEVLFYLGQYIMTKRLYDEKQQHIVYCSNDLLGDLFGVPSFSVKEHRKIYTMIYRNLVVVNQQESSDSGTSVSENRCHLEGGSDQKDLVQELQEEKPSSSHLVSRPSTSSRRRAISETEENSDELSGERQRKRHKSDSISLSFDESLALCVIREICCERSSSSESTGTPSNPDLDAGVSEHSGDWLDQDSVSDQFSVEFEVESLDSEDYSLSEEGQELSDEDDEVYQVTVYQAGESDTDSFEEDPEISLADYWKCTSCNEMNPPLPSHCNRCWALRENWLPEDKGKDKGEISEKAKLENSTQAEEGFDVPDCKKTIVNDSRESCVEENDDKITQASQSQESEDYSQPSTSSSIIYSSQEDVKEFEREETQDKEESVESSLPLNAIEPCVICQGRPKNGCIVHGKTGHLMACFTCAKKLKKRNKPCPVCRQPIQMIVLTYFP
UPR CHOP act: activators of apoptotic arm of unfolded protein response (CHOP). hit rate 0.34% among 330,000. activation, % at 10 µM. CHO-CHOP luciferase reporter, UPR activation, luminescence; percent of tunicamycin response over DMSO baseline. AID 449763;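 active = at 10 µM dose, activation of 40% or more, normalized to positive control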;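 also: 100% = tunicamycin at 10 µg/mL and 0% = DMSO alone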
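System: CHO-CHOP luciferase reporter cell line; amount: 500 cells/well; buffer or medium: F12 medium containing 10% fetal bovine serum; incubation: 6 h compound exposure at 37 °C after overnight seeding; measured by: luciferase luminescence after 10 min with Steady-Glo reagent; evaluation: % reporter activation, DMSO baseline versus tunicamycin full activation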
T cruzi inh: blocks replication of Trypanosoma cruzi; T. cruzi beta-gal in NIH3T3, luminescence, 90 h; inhibition, % (test concentration not listed); hit rate 1.4% among 300,000;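 active = mean inhibition across valid replicates above about 55%, limit read from the data; inconclusive = mean below that limit but half or more replicates reach it; inactive = mean below it, under half of replicates reach it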;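 also: signal also drops with host cell toxicity which is not excluded here; 0% = plate median of DMSO wells and 100% = zero luminescence signal; higher percent means less beta-gal luminescence so fewer parasites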
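Material: NIH/3T3 host cells with β-galactosidase reporter T. cruzi; Input: 5,000 host fibroblasts per well; Medium: DMEM, 2% fetal bovine serum; Compound: 50 nL DMSO compound solution per well; Schedule: 3 h host attachment, then at least 90 h co-culture; Detection: luminescent β-galactosidase signal after 60 min lysis.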
CSC inhib: blocks cancer stem cells; cancer stem cell-like cells viability, luminescence; inhibition, % at 7.5 µM; hit rate 1.1% among 300,000; in the data active = inhibition above about 75%; inconclusive = no clear call, values can overlap the other calls; tested in HMLE shEcad cells
Beta apoptosis: blocks beta cell apoptosis; INS-1E cytokine-induced death, ATP luminescence, 48 h; percent of positive-control rescue, neutral wells zero; protection from apoptosis, % (concentration not given with the values); hit rate 0.8% among 300,000;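 active = Every replicate reaches about 75%, or at least half do and their mean reaches it too, limit read from the data; inconclusive = At least half of replicates reach the limit but their mean does not; inactive = Under half of replicates reach the limit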;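 also: 0% = cytokine-treated negative control wells and 100% = positive control rescue; higher means more ATP so stronger rescue from cytokine killing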
XBP1 UPR activ: activators of adaptive arm of unfolded protein response (XBP1) | activation, % at 20 µM | hit rate 0.33% among 330,000 | AID 463104 | CHO-XBP1 luciferase reporter, IRE1-XBP1 UPR activation, luminescence; percent of tunicamycin response, DMSO as zero;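 active = versus positive control, 20 µM dose yields 30% or more activation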;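 also: 100% = tunicamycin at 10 µg/mL and 0% = DMSO only wells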
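Material: CHO-XBP1 cells stably carrying IRE1-XBP1-driven luciferase reporter / Amount: 1000 cells per well / Compound: 20 µM, 1% DMSO / Times: 6 h treatment, 37 °C / Detection: luciferase luminescence / Measure: % activation of reporter signal versus tunicamycin and DMSO controls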
Mdm2 MdmX conf: human Mdm2/MdmX binding inhibition, confirmed; inhibition, % at 8 µM; hit rate 55% among 10,000; shares compounds with Mdm2 MdmX PPI; luminescent assay; in the data active = inhibition above about 40%
FLuc counter: inhibits full-length luciferase, flagging false Mdm2/MdmX hits. shares compounds with Mdm2 MdmX PPI. SaOS-2 full-length luciferase counterscreen, luminescence. inhibition, % at 8 µM. hit rate 77% among 6,200;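 active = mean inhibition at 8 µM reaching about 37%, which flags the compound as non-specific, limit read from the data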;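 also: p53-null SaOS-2 cells with luciferase driven by a doxycycline-inducible promoter; compound on cells about two nights before reading with doxycycline added after day one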
* hit, by the source's call.

`CCc1ccc(CCC(=O)Nc2ncc(Cc3ccccc3Cl)s2)o1` gave Mdm2 MdmX PPI 66*, UPR CHOP act 2, T cruzi inh -7, CSC inhib 82*, Beta apoptosis 10, XBP1 UPR activ 11, Mdm2 MdmX conf 51* and FLuc counter 80*.
Screening COC(=O)c1ccc(Cl)c(NS(=O)(=O)c2ccc3c(c2)OCCO3)c1 returned Mdm2 MdmX PPI 53*, UPR CHOP act -1, T cruzi inh -7, CSC inhib 41, Beta apoptosis 2, XBP1 UPR activ -1, Mdm2 MdmX conf 47* and FLuc counter 55*.
CCOC(=O)C1CCCN(CCC(=O)Nc2cccc(Cl)c2C)C1 (stereo not drawn) was read as Mdm2 MdmX PPI 13, UPR CHOP act 0, T cruzi inh 4, CSC inhib -15, Beta apoptosis -5 and XBP1 UPR activ -2.
For CCOC(=O)N1CCN(S(=O)(=O)c2ccc(C(=O)Nc3nc4ccc(F)cc4s3)cc2)CC1 the results were Mdm2 MdmX PPI 55*, UPR CHOP act 6, T cruzi inh 3, CSC inhib 34, Beta apoptosis 39, XBP1 UPR activ 26 and Mdm2 MdmX conf 23.
`CCCCNc1c(NC(C)=O)c(=O)oc2ccccc12` gave Mdm2 MdmX PPI 4, UPR CHOP act -3, T cruzi inh -14, CSC inhib -7, Beta apoptosis -7 and XBP1 UPR activ -4.
Screening COc1ccccc1NC(=O)c1ccc(C(=O)Nc2ccccc2OC)nc1 returned Mdm2 MdmX PPI 26, UPR CHOP act 2, T cruzi inh -7, CSC inhib 7, Beta apoptosis -4 and XBP1 UPR activ -4.
CCN1C(=O)/C(=C/c2nc3ccccc3c(=O)[nH]2)c2ccccc21 was read as CSC inhib 1 and Beta apoptosis -4.
Cc1ccc(Cn2c(=N)n(CC(O)COc3ccccc3)c3ccccc32)cc1 (stereo not drawn) was read as Mdm2 MdmX PPI 69*, UPR CHOP act 0, T cruzi inh 59*, CSC inhib 8, Beta apoptosis 66, XBP1 UPR activ 1, Mdm2 MdmX conf 76* and FLuc counter 62*.
For Cc1cc(C)n(-c2nnc3n2N=C(c2c[nH]c4ccccc24)CS3)n1 the results were Mdm2 MdmX PPI 56*, UPR CHOP act 1, T cruzi inh -1, CSC inhib 43, Beta apoptosis -5, XBP1 UPR activ 1, Mdm2 MdmX conf 46* and FLuc counter 50*.
For O=C(Cc1ccc(Cl)cc1)Nc1ccc(-c2nnc(-c3ccco3)o2)cc1 the results were Mdm2 MdmX PPI 54*, UPR CHOP act 4, T cruzi inh 8, CSC inhib -3, Beta apoptosis 6, XBP1 UPR activ 3 and Mdm2 MdmX conf 10.
Screening O=C(N/N=C/c1ccnc2ccccc12)c1ccccc1O returned Mdm2 MdmX PPI -15, UPR CHOP act 2, T cruzi inh -10, CSC inhib -2, Beta apoptosis -1 and XBP1 UPR activ 0.
`COc1ccc(-n2cc(CN(C)CCO)c(-c3cccc(F)c3)n2)cc1` gave Mdm2 MdmX PPI 9, UPR CHOP act 2, T cruzi inh 16, CSC inhib -7, Beta apoptosis -14 and XBP1 UPR activ -1.
Cc1ccc(-c2csc(NC(=O)c3c(C)noc3C)n2)cc1C was read as Mdm2 MdmX PPI 2, UPR CHOP act 2, CSC inhib 15, Beta apoptosis 6 and XBP1 UPR activ 1.
COc1ccc(-c2cc3c(=O)n(CC(=O)NCc4ccc(F)cc4)ncn3n2)cc1 was read as Mdm2 MdmX PPI 86*, UPR CHOP act 6, T cruzi inh -37, CSC inhib 17, Beta apoptosis 32, XBP1 UPR activ 3 and Mdm2 MdmX conf 21.
For Cc1ccc(Nc2nc(-c3sc(C)nc3C)cs2)cc1 the results were Mdm2 MdmX PPI 41, UPR CHOP act 3, T cruzi inh 6, CSC inhib 63, Beta apoptosis 44 and XBP1 UPR activ 4.
`COc1cc(-c2ccc(Nc3ccccc3C(=O)O)c(OC)c2)ccc1Nc1ccccc1C(=O)O` gave Mdm2 MdmX PPI 81*, UPR CHOP act 0, XBP1 UPR activ -5 and Mdm2 MdmX conf 32.
Screening COCCn1c(C)cc(C(=O)COC(=O)c2cccc(O)c2)c1C returned Mdm2 MdmX PPI 74*, UPR CHOP act -8, T cruzi inh -10, CSC inhib -9, Beta apoptosis 2, XBP1 UPR activ -8, Mdm2 MdmX conf 85* and FLuc counter 71*.
`O=C(N/N=C/c1cccc([N+](=O)[O-])c1)c1ccc(COc2ccccc2-c2ccccc2)cc1` gave Mdm2 MdmX PPI -6, UPR CHOP act 1, T cruzi inh 40, CSC inhib -1, Beta apoptosis 2 and XBP1 UPR activ -1.
Screening COc1cccc(N(CC(=O)NC2CCCCC2)C(=O)CCCC(=O)Nc2ccccn2)c1 returned Mdm2 MdmX PPI 27, UPR CHOP act -1, T cruzi inh 19, CSC inhib -9, Beta apoptosis -3 and XBP1 UPR activ -6.
Screening O=C(Nc1cccc(F)c1)c1ccc(Cn2cc([N+](=O)[O-])cn2)o1 returned Mdm2 MdmX PPI 15, UPR CHOP act 1, T cruzi inh -3, Beta apoptosis -1 and XBP1 UPR activ 0.
`CCCC(=O)NC(c1ccc(C(C)C)cc1)c1ccc2cccnc2c1O` (stereo not drawn) gave Mdm2 MdmX PPI 80*, UPR CHOP act 2, T cruzi inh 57*, CSC inhib 99*, XBP1 UPR activ -2, Mdm2 MdmX conf 88* and FLuc counter 21.
Screening CC1=CC(C)(C)Nc2ccc(OC(=O)c3cccnc3)cc21 returned Mdm2 MdmX PPI 22, UPR CHOP act 27, T cruzi inh -23, CSC inhib 25, Beta apoptosis -6 and XBP1 UPR activ -2.
`C/C(=N\NC(=O)c1cccc(S(=O)(=O)N2CCOCC2)c1)c1cc2ccccc2o1` gave Mdm2 MdmX PPI 14, UPR CHOP act 1, T cruzi inh -5, CSC inhib -7, Beta apoptosis 7 and XBP1 UPR activ 1.
`CC(C)(C)Nc1nc(N2CCCC2)nc(N2CCCC2)n1` gave Mdm2 MdmX PPI 55*, UPR CHOP act 1, T cruzi inh 47, CSC inhib 21, Beta apoptosis 38, XBP1 UPR activ -5 and Mdm2 MdmX conf 37.
